Assay results of several laboratories.
Protocols differ between the studies behind these lines.
EGFR L858R/T790M: Epidermal growth factor receptor (EGFR, Homo sapiens, UniProt P00533, L858R/T790M)
EGFR: Epidermal growth factor receptor (EGFR, Homo sapiens, UniProt P00533)

| Structure (SMILES) | target | assay | quantity | value |
| --- | --- | --- | --- | --- |
| Cc1ncc(CN2CCN(Cc3ccccn3)CC2)c2cc(C(=O)c3ccc4c(c3)OCCO4)oc12 | EGFR L858R/T790M | enzyme activity, inhibitor, ADP detection | IC50 | 3.23 nM |
| CCc1c(C)c2ccc(OCC(=O)NN=Cc3ccc([N+](=O)[O-])cc3)cc2oc1=O | EGFR | enzyme activity, inhibitor, ATP luminescence | IC50 | 414 nM |
| C=CC(=O)N1CC[C@@H](Oc2nc(Nc3ccc(N4CCC(N5CCN(C)CC5)CC4)cc3)c(C(N)=O)nc2CC)C1 | EGFR L858R/T790M | enzyme activity, inhibitor | IC50 | 1.2 nM |
| O=C(CCn1c(=O)ccc2ccccc21)N1CCOCC1 | EGFR | enzyme activity, inhibitor | IC50 | 52.7 nM |
| C=CC(=O)Nc1cc(Nc2ncc(C(=O)OC(C)C)c(-c3cn(C)c4ccccc34)n2)c(OC)cc1N(C)CCN(C)C | EGFR L858R/T790M | enzyme activity, inhibitor | IC50 | 0.6 nM |
| COC(=O)[C@]12CCC(C)(C)C[C@H]1[C@H]1C(=O)C=C3[C@@]4(C)C=C(C#N)C(=O)C(C)(C)[C@@H]4CC[C@@]3(C)[C@]1(C)CC2 | EGFR L858R/T790M | binding, MST | Kd | 1100 nM |
| Cc1ccc2c(-c3cc4c(CN5CCN(Cc6ccccn6)CC5)cnc(C)c4o3)cc(=O)oc2c1 | EGFR L858R/T790M | enzyme activity, inhibitor, ADP detection | IC50 | 12.4 nM |
| Cc1c(Cc2ccccc2)c(=O)oc2c(C)c(OCC(=O)NN=Cc3ccc([N+](=O)[O-])cc3)ccc12 | EGFR | enzyme activity, inhibitor, ATP luminescence | IC50 | 313 nM |
| O=C(O)Cc1csc(NC(=O)c2cc3ccccc3[nH]2)n1 | EGFR | enzyme activity, inhibitor, ELISA | IC50 | 618 nM |
| CC(C)=CCc1c(O)c(O)c2oc3c(O)ccc(O)c3c(=O)c2c1CC=C(C)C | EGFR | binding, SPR | Kd | 19000 nM |
| Cc1ncc(CN2CCc3ccccc3C2)c2cc(C(=O)c3ccc4c(c3)OCCO4)oc12 | EGFR L858R/T790M | enzyme activity, inhibitor, ADP detection | IC50 | 10.8 nM |
| COc1ccc2[nH]c(C(=O)Nc3nc(CC(=O)O)cs3)cc2c1 | EGFR | enzyme activity, inhibitor, ELISA | IC50 | 1740 nM |
